Laboratory results: ChEMBL document CHEMBL4390684, “The synthesis of 4,6-diaryl-2-pyridones and their bioactivation in CYP1 expressing breast cancer cells” (Bioorg Med Chem Lett, 2019)

What was measured:
MCF7 [1] = test: Antiproliferative activity against ER positive human MCF7 cells expressing low level of CYP assessed as reduction in cell viability measured after 96 hrs by MTT assay; type: functional, cell-based; details: MCF7, 96 h
Summary of the method: (§1)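 Antiproliferative IC50 values were determined in MCF-7, MDA-MB-468, TCDD-treated MCF-7 (high CYP1A1 expression) and non-tumour MCF-10A breast cells. Each value is the mean of two independent experiments run in quadruplicate.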

MCF7 [2] = test: Antiproliferative activity against […]-induced ER positive human MCF7 cells expressing CYP1A1 assessed as reduction in cell viability after 96 hrs by MTT assay; type: functional, cell-based; details: MCF7, 96 h; summary of the method: as §1
MCF7 [3] = test: Activation factor, ratio of antiproliferative IC50 of ER positive human MCF7 cells expressing low level of CYP to antiproliferative IC50 of […]-induced ER positive human MCF7 cells expressing CYP1A1; type: functional
[4] = Selectivity index, ratio of IC50 for human MCF10A cells to IC50 for human MDA-MB-468 cells expressing CYP1A1 and CYP1B1; type: toxicity; details: read-out: Ratio IC50
MDA-MB-468 [5] = test: Antiproliferative activity against ER negative human MDA-MB-468 cells expressing CYP1A1 and CYP1B1 assessed as reduction in cell viability measured after 96 hrs by MTT assay; type: functional, cell-based; details: MDA-MB-468, 96 h; summary of the method: as §1
MCF-10A [6] = test: Cytotoxicity against human MCF10A cells assessed as reduction in cell viability after 96 hrs by MTT assay; type: cell-based; summary of the method: as §1
Cytochrome P450 1A1 [7] = biological target: T1, Cytochrome P450 1A1 (Homo sapiens, UniProt P04798); test: Drug metabolism in supersomes expressing human CYP1A1 and coexpressing NADPH reductase assessed as CYP1A1-mediated drug metabolism by measuring retention time at 10 uM in the presence of NADPH measured at 5 mins interval for 25 mins by reverse phase HPLC method; type: ADME; details: recombinant enzyme
T1 sequence (P04798 whole entry): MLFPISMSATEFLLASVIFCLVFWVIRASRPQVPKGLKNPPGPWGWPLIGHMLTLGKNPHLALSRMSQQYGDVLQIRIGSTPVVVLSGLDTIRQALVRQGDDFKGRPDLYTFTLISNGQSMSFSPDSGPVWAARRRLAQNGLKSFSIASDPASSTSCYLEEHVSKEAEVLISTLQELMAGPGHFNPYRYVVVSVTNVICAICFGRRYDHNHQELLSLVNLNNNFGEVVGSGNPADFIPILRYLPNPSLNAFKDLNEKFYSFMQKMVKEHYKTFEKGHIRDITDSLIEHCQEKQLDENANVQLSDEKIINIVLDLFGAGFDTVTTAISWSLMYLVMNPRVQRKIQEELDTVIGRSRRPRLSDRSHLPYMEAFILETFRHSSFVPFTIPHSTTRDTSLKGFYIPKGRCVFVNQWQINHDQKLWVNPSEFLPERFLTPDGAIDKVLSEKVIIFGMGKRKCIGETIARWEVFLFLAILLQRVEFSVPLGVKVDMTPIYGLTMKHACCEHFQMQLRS
Summary of the method: (§2)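 Substrate was incubated with insect-cell Supersomes expressing human CYP1A1 or CYP1B1 plus NADPH reductase, at 20 pmol/mL CYP. Controls used non-CYP Supersomes, or omitted the compound, NADPH or active enzyme. Duplicate samples were taken every 5 min and quenched with ice-cold acetonitrile. After centrifugation, the supernatant was analysed by reverse-phase HPLC for parent depletion (half-life) and metabolite peaks.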

Cytochrome P450 1B1 [8] = biological target: T2, Cytochrome P450 1B1 (Homo sapiens, UniProt Q16678); test: Drug metabolism in supersomes expressing human CYP1B1 and coexpressing NADPH reductase assessed as CYP1B1-mediated drug metabolism by measuring retention time at 10 uM in the presence of NADPH measured at 5 mins interval for 25 mins by reverse phase HPLC method; type: ADME; details: recombinant enzyme; summary of the method: as §2
T2 sequence (Q16678 whole entry): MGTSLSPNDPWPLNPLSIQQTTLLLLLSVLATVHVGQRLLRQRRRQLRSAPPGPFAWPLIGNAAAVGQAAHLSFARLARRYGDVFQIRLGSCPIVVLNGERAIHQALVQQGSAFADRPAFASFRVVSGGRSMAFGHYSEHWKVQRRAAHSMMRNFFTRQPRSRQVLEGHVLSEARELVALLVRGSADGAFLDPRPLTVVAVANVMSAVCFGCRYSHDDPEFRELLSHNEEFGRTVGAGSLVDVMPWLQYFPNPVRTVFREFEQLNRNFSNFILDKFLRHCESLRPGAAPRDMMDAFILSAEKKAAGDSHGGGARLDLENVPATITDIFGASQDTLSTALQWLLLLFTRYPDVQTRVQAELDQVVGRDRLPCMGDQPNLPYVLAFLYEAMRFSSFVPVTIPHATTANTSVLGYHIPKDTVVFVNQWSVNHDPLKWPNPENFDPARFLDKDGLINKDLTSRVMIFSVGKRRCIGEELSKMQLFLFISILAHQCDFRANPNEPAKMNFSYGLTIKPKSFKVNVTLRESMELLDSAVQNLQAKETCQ

MCF7 [9] = test: Antiproliferative activity against ER positive human MCF7 cells expressing low level of CYP assessed as reduction in cell viability in presence of CYP 1 inhibitor alpha-naphthoflavone at 1 uM measured after 96 hrs by MTT assay; type: functional, cell-based; details: MCF7, 96 h
MCF7 [10] = test: Antiproliferative activity against […]-induced ER positive human MCF7 cells expressing CYP1A1 assessed as reduction in cell viability in presence of CYP 1 inhibitor alpha-naphthoflavone measured after 96 hrs by MTT assay; type: functional, cell-based; details: MCF7, 96 h
MDA-MB-468 [11] = test: Antiproliferative activity against ER negative human MDA-MB-468 cells expressing CYP1A1 and CYP1B1 assessed as reduction in cell viability in presence of CYP 1 inhibitor alpha-naphthoflavone at 1 uM measured after 96 hrs by MTT assay; type: functional, cell-based; details: MDA-MB-468, 96 h
MCF-10A [12] = test: Antiproliferative activity against human MCF10A cells assessed as reduction in cell viability in presence of CYP 1 inhibitor alpha-naphthoflavone at 1 uM measured after 96 hrs by MTT assay
CYP1A1 = biological target: T3, CYP1A1 (Homo sapiens, UniProt P04798); test: Drug metabolism in supersomes expressing human CYP1A1 and coexpressing NADPH reductase assessed as CYP1A1-mediated drug metabolism by measuring compound half life at 10 uM in the presence of NADPH measured at 5 mins interval for 25 mins by reverse phase HPLC analysis; type: ADME; summary of the method: as §2
T3 sequence (P04798 whole entry): T1 sequence (P04798 whole entry)

CYP1B1 = biological target: T4, CYP1B1 (Homo sapiens, UniProt Q16678); test: Drug metabolism in supersomes expressing human CYP1B1 and coexpressing NADPH reductase assessed as CYP1B1-mediated drug metabolism by measuring compound half life at 10 uM in the presence of NADPH measured at 5 mins interval for 25 mins by reverse phase HPLC analysis; type: ADME; summary of the method: as §2
T4 sequence (Q16678 whole entry): T2 sequence (Q16678 whole entry)

Cytochrome P450 1A1 [13] = biological target: T1, Cytochrome P450 1A1; test: Drug metabolism in supersomes expressing human CYP1A1 and coexpressing NADPH reductase assessed as CYP1A1-mediated 4-(3,4-Dihydroxyphenyl)-6-(2,4-dimethoxyphenyl)-1H-pyridin-2-one formation at 10 uM in the presence of NADPH measured at 5 mins interval for 25 mins by reverse phase HPLC method; type: ADME; details: recombinant enzyme; summary of the method: as §2
Cytochrome P450 1B1 [14] = biological target: T2, Cytochrome P450 1B1; test: Drug metabolism in supersomes expressing human CYP1B1 and coexpressing NADPH reductase assessed as CYP1B1-mediated 4-(3,4-Dihydroxyphenyl)-6-(2,4-dimethoxyphenyl)-1H-pyridin-2-one formation at 10 uM in the presence of NADPH measured at 5 mins interval for 25 mins by reverse phase HPLC method; type: ADME; details: recombinant enzyme; summary of the method: as §2
Cytochrome P450 1B1 [15] = biological target: T2, Cytochrome P450 1B1; test: Drug metabolism in supersomes expressing human CYP1B1 and coexpressing NADPH reductase assessed as CYP1B1-mediated second metabolite retention time at 10 uM in the presence of NADPH measured at 5 mins interval for 25 mins by reverse phase HPLC method; type: ADME; details: recombinant enzyme; summary of the method: as §2

SMILES | IC50 (MCF7 [1]) [nM] | IC50 (MCF7 [2]) [nM] | Ratio IC50 (MCF7 [3]) | selectivity ratio [4] | IC50 (MDA-MB-468 [5]) [nM] | IC50 (MCF-10A [6]) [nM] | Retention_time (Cytochrome P450 1A1 [7]) [min] | Retention_time (Cytochrome P450 1B1 [8]) [min] | IC50 (MCF7 [9]) [nM] | IC50 (MCF7 [10]) [nM] | IC50 (MDA-MB-468 [11]) [nM] | IC50 (MCF-10A [12]) [nM] | half-life at 10 µM (CYP1A1) [min] | half-life at 10 µM (CYP1B1) [min] | Drug metabolism (Cytochrome P450 1A1 [13]) | Drug metabolism (Cytochrome P450 1B1 [14]) | Retention_time (Cytochrome P450 1B1 [15]) [min]
COc1cc(OC)cc(-c2cc(-c3ccc4c(c3)OCO4)cc(=O)[nH]2)c1 | 400 | 200 | 2 | 2 | 350 | 700 |  |  |  |  |  |  |  |  |  |  | 
COc1ccc(-c2cc(-c3ccc4c(c3)OCO4)cc(=O)[nH]2)cc1OC | > 100000 | > 100000 |  | > 244 | 410 | > 100000 |  |  |  |  |  |  |  |  |  |  | 
CCCOc1ccc(-c2cc(-c3ccc(OC)cc3OC)[nH]c(=O)c2)cc1 | 45000 | 9000 | 5 | 125 | 400 | 50000 |  |  |  |  |  |  |  |  |  |  | 
COc1ccc(-c2cc(-c3ccc4c(c3)OCCO4)cc(=O)[nH]2)c(OC)c1 | 2500 | 3000 | 0.8 | 12 | 500 | 6000 |  |  |  |  |  |  |  |  |  |  | 
COc1ccc(-c2cc(-c3ccc(OC)cc3OC)[nH]c(=O)c2)cc1 | 500 | 200 | 2.5 | 20 | 80 | 1600 |  |  |  |  |  |  |  |  |  |  | 
COc1ccc(-c2cc(-c3ccc(OC)c(OC)c3)cc(=O)[nH]2)c(OC)c1 | 1000 | 400 | 2.5 | 100 | 500 | 50000 |  |  |  |  |  |  |  |  |  |  | 
COc1ccc(-c2cc(-c3ccc4c(c3)OCO4)[nH]c(=O)c2)c(OC)c1 | 18000 | 1000 | 18 | 13 | 6000 | 80000 |  |  |  |  |  |  |  |  |  |  | 
COc1ccc(-c2cc(-c3ccc(OC)cc3OC)[nH]c(=O)c2)c(OC)c1 | 9000 | 4500 | 2 | 1 | 5000 | 5000 |  |  |  |  |  |  |  |  |  |  | 
O=c1cc(-c2ccc3c(c2)OCO3)cc(-c2ccccc2)[nH]1 | 1600 | 800 | 2 | 3.1 | 800 | 2500 |  |  |  |  |  |  |  |  |  |  | 
CCCOc1ccc(-c2cc(-c3ccc(OC)c(OC)c3)[nH]c(=O)c2)cc1 | 60000 | 20000 | 3 | 389 | 180 | 70000 |  |  |  |  |  |  |  |  |  |  | 
COc1cc(-c2cc(-c3ccc4c(c3)OCO4)cc(=O)[nH]2)cc(OC)c1OC | > 100000 | 200 | >500 | > 2 | 50000 | > 100000 |  |  |  |  |  |  |  |  |  |  | 
COc1ccccc1-c1cc(-c2ccc3c(c2)OCO3)cc(=O)[nH]1 | 7000 | 3500 | 2 | 40 | 700 | 28000 |  |  |  |  |  |  |  |  |  |  | 
COc1ccc(-c2cc(-c3ccc4c(c3)OCO4)cc(=O)[nH]2)cc1 | > 100000 | > 100000 |  | > 100 | 1000 | > 100000 |  |  |  |  |  |  |  |  |  |  | 
COc1ccc(OC)c(-c2cc(-c3ccc4c(c3)OCO4)cc(=O)[nH]2)c1 | 2000 | 20 | 100 | 250 | 20 | 5000 |  |  |  |  |  |  |  |  |  |  | 
COc1ccc(-c2cc(-c3ccc(O)c(O)c3)cc(=O)[nH]2)c(OC)c1 | 1500 | 700 | 2.1 | 3 | 500 | 1500 | 10.48 | 10.48 |  |  |  |  |  |  |  |  | 
O=c1cc(-c2ccc3c(c2)OCO3)cc(-c2ccc(Cl)cc2Cl)[nH]1 | 85000 | 70000 | 1.2 | > 1.7 | 60000 | > 100000 |  |  |  |  |  |  |  |  |  |  | 
COc1ccc(-c2cc(-c3ccc4c(c3)OCO4)cc(=O)[nH]2)c(OC)c1 | 9000 | 1800 | 5 | 1000 | 40 | 40000 |  |  | 12000 | 9000 | > 100000 | > 100000 | 12.9 | 30.1 | Metabolite_Detected | Metabolite_Detected | 9.22
COc1ccc(/C=C\c2cc(OC)c(OC)c(OC)c2)cc1O [COMBRETASTATIN A4] |  | 2 | 1 | 0.53 | 3 | 1.6 |  |  |  |  |  |  |  |  |  |  | 
COc1ccc(-c2cc(-c3ccc4c(c3)OCO4)cc(=O)[nH]2)c(OC)c1OC | 12000 | 10000 | 1.2 | > 12.5 | 8000 | > 100000 |  |  |  |  |  |  |  |  |  |  | 
